Experiment [1] addresses Mitogen-activated protein kinase 14 (Homo sapiens, UniProt Q16539). The experiment can be described thus: Inhibition of p38 alpha Lys2 labeling site in human A-375 cells at 5 uM by KiNativ Profiling analysis relative to control. It is filed as cell-based.
A short description of experiment [2]: Inhibition of KHS1 (unknown origin) Lys1 labeling site by KiNativ Profiling analysis. More on the design: species or system Homo sapiens.
Experiment [3] has as its target Cyclin-dependent kinase 11B (Homo sapiens) (UniProt P21127). The experiment is described as follows: Inhibition of CDC2L1 (unknown origin) at 1 uM by Ambit Kinomescan binding assay relative to control.
Experiment [4] concerns the target Ribosomal protein S6 kinase alpha-3 (Homo sapiens) (UniProt P51812). The experiment is described as follows: Inhibition of RSK2 domain1 Lys2 labeling site harbouring DLKPENILLDEEGHIK in human A-375 cells at 5 uM by KiNativ Profiling analysis relative to control. It is filed as cell-based. Put shortly:
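Live A375 melanoma cells treated with compound at 5 or 0.5 μM, then lysed. Lysate kinases were labeled with a lysine-reactive ATP or ADP-biotin probe. Inhibition was read as protection of labeling sites from the probe.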

In experiment [5] the target is Cyclin-dependent kinase 9 (Homo sapiens) (UniProt P50750). The experiment can be described thus: Inhibition of CDK9 Lys2 labeling site in human A-375 cells at 0.5 uM by KiNativ Profiling analysis relative to control. It is filed as cell-based.
Cyclin-dependent kinase 9 (Homo sapiens), sequence (P50750 whole entry): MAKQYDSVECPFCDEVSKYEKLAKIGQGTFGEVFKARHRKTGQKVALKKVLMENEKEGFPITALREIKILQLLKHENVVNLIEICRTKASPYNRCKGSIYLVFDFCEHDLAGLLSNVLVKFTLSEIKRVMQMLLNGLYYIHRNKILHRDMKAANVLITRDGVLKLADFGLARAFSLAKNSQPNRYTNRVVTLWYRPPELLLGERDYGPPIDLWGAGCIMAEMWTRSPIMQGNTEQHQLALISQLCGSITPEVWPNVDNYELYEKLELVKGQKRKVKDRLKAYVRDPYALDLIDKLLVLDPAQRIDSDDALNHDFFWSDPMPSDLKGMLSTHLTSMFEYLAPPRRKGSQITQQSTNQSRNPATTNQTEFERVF
Experiment [6] deals with Tyrosine-protein kinase ABL1 (Homo sapiens), P00519 [H396P]. The experiment is described as follows: Inhibition of phosphorylated ABL1 H396P mutant (unknown origin) at 1 uM by Ambit Kinomescan binding assay relative to control; values are per cent of control.
Experiment [7] has as its target Atypical kinase COQ8B, mitochondrial (Homo sapiens) (UniProt Q96D53). The experiment can be described thus: Inhibition of ADCK4 (unknown origin) at 10 uM by Ambit Kinomescan binding assay.
In experiment [8] the target is Macrophage colony-stimulating factor 1 receptor (Homo sapiens) (UniProt P07333). The experiment is described as follows: Inhibition of CSF1R (unknown origin) at 10 uM by Ambit Kinomescan binding assay relative to control.
In experiment [9] the target is Serine/threonine-protein kinase Nek7 (Homo sapiens) (UniProt Q8TDX7). The experiment is described as follows: Inhibition of NEK7 (unknown origin) at 10 uM by Ambit Kinomescan binding assay.
Serine/threonine-protein kinase Nek7 (Homo sapiens), sequence (Q8TDX7 whole entry, looked up, the tested form may be a part): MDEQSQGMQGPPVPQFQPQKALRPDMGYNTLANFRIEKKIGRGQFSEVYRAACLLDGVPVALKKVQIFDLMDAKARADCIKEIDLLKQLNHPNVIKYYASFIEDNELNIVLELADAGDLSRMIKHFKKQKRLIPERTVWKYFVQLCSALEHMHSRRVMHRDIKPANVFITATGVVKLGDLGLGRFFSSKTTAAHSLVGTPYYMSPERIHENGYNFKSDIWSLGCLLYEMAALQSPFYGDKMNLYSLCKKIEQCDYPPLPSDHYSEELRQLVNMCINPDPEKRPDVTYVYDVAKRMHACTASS
Experiment [10] has as its target Ribosomal protein S6 kinase alpha-3 (Homo sapiens) (UniProt P51812). The experiment can be described thus: Inhibition of N-terminal RPS6KA3 kinase domain 1 (unknown origin) at 10 uM by Ambit Kinomescan binding assay.
In experiment [11] the target is Ribosomal protein S6 kinase alpha-5 (Homo sapiens) (UniProt O75582). The experiment can be described thus: Inhibition of C-terminal RPS6KA5 kinase domain 2 (unknown origin) at 10 uM by Ambit Kinomescan binding assay.
The target of experiment [12] is Cyclin-dependent kinase 20 (Homo sapiens) (UniProt Q8IZL9). The experiment is described as follows: Inhibition of CCRK Lys2 labeling site in human A-375 cells at 0.5 uM by KiNativ Profiling analysis relative to control. It is filed as cell-based.
Cyclin-dependent kinase 20 (Homo sapiens), sequence (Q8IZL9 whole entry): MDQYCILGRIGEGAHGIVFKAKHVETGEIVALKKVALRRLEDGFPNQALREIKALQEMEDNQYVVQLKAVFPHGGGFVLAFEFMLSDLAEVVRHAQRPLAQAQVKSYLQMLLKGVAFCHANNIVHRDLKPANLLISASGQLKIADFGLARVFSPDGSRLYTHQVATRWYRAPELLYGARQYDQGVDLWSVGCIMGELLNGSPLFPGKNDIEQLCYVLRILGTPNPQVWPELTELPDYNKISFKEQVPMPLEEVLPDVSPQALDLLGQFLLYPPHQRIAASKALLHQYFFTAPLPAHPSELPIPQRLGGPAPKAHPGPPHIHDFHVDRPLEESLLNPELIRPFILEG
Experiment [13] addresses Cyclin-dependent kinase 13 (Homo sapiens) (UniProt Q14004). The experiment is described as follows: Inhibition of CHED K2 labeling site in human Huh-7 cells at 10 uM by KiNativ Profiling analysis relative to control. The experiment is classed as cell-based.
Experiment [14] deals with Serine/threonine-protein kinase Nek4 (Homo sapiens) (UniProt P51957). The experiment can be described thus: Inhibition of NEK4 K2 labeling site in human Huh-7 cells at 10 uM by KiNativ Profiling analysis relative to control. It is filed as cell-based.
In experiment [15] the target is Cyclin-dependent kinase 7 (Homo sapiens) (UniProt P50613). The experiment can be described thus: Inhibition of CDK7 K2 labeling site in human Huh-7 cells at 1 uM by KiNativ Profiling analysis relative to control. It is filed as cell-based.
Cyclin-dependent kinase 7 (Homo sapiens), sequence (P50613 whole entry): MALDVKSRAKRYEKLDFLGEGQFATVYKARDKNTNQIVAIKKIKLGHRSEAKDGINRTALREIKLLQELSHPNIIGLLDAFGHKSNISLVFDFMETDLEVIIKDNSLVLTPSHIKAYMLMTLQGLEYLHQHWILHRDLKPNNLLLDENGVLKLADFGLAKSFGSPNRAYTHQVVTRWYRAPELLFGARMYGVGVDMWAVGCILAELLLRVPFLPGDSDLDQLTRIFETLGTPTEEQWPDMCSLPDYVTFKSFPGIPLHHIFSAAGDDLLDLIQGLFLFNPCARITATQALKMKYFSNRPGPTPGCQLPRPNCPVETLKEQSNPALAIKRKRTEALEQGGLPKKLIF
For experiment [16], the target named is T1, Serine/threonine-protein kinase Chk1 (Homo sapiens) (UniProt O14757).
T1 sequence (whole entry): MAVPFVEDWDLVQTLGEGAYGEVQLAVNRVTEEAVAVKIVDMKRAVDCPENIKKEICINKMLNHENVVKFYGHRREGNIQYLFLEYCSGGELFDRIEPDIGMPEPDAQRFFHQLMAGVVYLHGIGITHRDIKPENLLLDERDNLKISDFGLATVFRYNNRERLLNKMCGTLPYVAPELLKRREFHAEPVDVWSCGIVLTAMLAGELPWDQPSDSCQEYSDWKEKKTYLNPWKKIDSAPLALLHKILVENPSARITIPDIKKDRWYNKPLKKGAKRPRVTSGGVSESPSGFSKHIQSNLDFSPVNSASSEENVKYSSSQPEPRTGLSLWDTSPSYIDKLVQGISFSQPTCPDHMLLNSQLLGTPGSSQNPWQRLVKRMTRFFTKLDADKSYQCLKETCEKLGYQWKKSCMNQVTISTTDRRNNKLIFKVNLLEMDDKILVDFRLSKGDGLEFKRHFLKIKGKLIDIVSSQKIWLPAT
The experiment is described as follows: Inhibition of CHK1 in human Huh-7 cells at 1 uM by KiNativ Profiling analysis relative to control. The experiment is classed as cell-based.

For experiment [17], the target named is T2, Serine/threonine-protein kinase TBK1 (Homo sapiens) (UniProt Q9UHD2).
T2 sequence (whole entry): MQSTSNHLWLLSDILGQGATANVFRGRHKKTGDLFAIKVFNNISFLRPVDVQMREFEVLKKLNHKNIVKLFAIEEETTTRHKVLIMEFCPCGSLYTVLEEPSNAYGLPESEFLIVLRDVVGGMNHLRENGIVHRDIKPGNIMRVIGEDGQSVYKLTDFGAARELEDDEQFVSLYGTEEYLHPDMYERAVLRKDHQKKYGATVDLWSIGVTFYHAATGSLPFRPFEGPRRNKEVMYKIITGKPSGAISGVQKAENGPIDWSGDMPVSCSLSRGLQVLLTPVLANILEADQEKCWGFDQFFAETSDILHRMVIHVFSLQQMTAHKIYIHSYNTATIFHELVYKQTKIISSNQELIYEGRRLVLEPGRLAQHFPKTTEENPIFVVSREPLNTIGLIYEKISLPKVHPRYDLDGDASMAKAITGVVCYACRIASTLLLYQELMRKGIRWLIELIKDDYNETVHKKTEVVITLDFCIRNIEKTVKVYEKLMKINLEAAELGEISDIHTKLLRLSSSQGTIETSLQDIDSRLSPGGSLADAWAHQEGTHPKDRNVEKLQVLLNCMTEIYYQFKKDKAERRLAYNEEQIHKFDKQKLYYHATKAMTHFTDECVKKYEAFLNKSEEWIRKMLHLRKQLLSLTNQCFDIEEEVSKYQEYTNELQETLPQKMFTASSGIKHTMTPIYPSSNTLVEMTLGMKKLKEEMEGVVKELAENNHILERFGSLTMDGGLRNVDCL
The experiment is described as follows: Inhibition of TBK1 Lys2 labeling site in human Huh-7 cells at 1 uM by KiNativ Profiling analysis relative to control. The experiment is classed as cell-based.

Experiment [18] deals with Mitogen-activated protein kinase kinase kinase 4 (Homo sapiens) (UniProt Q9Y6R4). The experiment is described as follows: Inhibition of MAP3K4 Lys2 labeling site in human Huh-7 cells at 1 uM by KiNativ Profiling analysis relative to control. The experiment is classed as cell-based.
Experiment [19] addresses Serine/threonine-protein kinase 4 (Homo sapiens) (UniProt Q13043). The experiment is described as follows: Inhibition of MST1 Lys1 labeling site harbouring AIHKETGQIVAIKQVPVESDLQEIIK in human Huh-7 cell lysate at 1 uM by KiNativ Profiling analysis relative to control.

The text below walks through data of ChEMBL document CHEMBL5696442, “Discovery of type II inhibitors of TGFβ-activated kinase 1 (TAK1) and mitogen-activated protein kinase kinase kinase kinase 2 (MAP4K2)” (J Med Chem, 2015).

Active and inactive are the calls of the source. The rule behind the calls is not given here.

Ribosomal protein S6 kinase alpha-3 (Homo sapiens), sequence (P51812 whole entry, the tested form may be a part): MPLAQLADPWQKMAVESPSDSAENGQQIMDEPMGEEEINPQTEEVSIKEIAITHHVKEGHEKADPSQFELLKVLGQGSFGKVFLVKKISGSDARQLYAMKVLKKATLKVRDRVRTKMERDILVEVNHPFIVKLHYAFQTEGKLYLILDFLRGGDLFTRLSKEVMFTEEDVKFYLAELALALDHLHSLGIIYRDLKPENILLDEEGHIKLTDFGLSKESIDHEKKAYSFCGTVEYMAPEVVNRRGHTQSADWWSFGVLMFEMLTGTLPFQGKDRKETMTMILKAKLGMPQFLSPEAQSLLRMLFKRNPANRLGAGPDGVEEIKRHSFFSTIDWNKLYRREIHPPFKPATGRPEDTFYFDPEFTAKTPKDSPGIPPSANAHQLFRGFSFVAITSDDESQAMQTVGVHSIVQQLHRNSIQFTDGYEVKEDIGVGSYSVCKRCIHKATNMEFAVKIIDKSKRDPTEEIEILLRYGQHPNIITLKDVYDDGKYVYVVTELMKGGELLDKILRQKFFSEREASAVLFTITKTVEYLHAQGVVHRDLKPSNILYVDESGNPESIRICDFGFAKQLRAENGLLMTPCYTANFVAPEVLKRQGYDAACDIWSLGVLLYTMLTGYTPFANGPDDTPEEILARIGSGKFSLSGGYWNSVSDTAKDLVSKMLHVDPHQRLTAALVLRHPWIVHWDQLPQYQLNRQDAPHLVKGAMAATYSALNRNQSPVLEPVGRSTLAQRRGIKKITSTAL
Serine/threonine-protein kinase 4 (Homo sapiens), sequence (Q13043 whole entry, looked up): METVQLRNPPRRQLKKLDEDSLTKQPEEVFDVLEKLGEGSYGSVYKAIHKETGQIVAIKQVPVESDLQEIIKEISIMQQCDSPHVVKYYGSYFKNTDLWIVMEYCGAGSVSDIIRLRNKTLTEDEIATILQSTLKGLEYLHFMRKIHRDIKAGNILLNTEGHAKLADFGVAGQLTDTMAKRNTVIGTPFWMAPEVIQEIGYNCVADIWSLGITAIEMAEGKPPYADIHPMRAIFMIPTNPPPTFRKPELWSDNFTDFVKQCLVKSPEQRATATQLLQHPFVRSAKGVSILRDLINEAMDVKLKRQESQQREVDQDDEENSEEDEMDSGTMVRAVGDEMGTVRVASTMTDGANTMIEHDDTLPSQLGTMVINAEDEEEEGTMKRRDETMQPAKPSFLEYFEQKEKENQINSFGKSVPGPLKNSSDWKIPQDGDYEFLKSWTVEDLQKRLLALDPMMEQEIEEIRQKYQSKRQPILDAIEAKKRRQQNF
Cyclin-dependent kinase 13 (Homo sapiens), sequence (Q14004 whole entry, looked up): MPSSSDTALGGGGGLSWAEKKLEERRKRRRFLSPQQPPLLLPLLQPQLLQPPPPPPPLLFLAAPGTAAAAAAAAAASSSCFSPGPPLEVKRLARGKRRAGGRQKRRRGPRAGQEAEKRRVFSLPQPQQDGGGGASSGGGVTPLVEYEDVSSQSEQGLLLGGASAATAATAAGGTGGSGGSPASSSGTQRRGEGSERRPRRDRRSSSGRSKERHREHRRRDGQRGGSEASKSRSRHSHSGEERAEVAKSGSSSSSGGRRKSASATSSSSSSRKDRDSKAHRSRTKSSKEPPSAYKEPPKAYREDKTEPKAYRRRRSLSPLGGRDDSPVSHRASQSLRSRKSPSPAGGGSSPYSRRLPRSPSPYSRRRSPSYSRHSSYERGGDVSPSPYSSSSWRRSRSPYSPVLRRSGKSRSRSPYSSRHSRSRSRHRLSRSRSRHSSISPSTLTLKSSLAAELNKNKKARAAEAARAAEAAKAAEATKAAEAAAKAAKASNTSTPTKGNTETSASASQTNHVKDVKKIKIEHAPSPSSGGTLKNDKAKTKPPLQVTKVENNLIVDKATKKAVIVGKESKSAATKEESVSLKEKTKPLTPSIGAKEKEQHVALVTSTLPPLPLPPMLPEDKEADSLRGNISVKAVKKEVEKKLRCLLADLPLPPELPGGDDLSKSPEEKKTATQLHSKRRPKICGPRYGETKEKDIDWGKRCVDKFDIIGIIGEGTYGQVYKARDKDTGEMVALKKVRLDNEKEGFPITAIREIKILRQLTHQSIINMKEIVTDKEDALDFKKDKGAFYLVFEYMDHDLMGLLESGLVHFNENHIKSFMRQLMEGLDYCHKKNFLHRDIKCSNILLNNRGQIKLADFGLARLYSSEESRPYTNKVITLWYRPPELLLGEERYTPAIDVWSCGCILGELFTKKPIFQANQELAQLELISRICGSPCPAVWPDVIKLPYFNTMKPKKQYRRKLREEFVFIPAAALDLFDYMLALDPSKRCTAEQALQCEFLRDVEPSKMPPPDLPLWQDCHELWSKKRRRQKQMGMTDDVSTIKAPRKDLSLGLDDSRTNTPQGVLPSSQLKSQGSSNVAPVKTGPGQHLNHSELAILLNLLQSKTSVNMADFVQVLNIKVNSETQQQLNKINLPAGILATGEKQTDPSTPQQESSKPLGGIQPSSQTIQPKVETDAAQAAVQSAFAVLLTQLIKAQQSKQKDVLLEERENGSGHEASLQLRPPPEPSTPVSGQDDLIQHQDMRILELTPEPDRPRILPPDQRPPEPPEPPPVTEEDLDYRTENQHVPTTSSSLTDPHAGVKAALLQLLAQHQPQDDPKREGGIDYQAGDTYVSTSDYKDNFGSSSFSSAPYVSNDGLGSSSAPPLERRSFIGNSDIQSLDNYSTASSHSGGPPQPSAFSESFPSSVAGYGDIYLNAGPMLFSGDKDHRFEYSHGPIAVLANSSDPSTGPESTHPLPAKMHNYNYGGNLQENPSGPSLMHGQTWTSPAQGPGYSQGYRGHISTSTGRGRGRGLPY
Atypical kinase COQ8B, mitochondrial (Homo sapiens), sequence (Q96D53 whole entry): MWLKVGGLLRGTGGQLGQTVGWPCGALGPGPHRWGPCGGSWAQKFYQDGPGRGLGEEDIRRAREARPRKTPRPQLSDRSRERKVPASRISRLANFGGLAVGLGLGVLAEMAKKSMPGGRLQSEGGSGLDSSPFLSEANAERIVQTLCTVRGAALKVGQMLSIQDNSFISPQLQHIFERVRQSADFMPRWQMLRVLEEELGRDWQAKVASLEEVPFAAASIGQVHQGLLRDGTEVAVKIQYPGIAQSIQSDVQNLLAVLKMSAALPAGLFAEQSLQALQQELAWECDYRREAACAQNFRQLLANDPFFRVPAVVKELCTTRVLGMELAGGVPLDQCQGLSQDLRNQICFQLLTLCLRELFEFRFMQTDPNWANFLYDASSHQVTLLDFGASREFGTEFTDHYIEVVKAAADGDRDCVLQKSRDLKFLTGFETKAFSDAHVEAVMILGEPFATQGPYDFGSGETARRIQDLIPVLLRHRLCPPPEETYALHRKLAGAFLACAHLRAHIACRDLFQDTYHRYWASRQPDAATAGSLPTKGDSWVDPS
Mitogen-activated protein kinase 14, sequence (Q16539 whole entry): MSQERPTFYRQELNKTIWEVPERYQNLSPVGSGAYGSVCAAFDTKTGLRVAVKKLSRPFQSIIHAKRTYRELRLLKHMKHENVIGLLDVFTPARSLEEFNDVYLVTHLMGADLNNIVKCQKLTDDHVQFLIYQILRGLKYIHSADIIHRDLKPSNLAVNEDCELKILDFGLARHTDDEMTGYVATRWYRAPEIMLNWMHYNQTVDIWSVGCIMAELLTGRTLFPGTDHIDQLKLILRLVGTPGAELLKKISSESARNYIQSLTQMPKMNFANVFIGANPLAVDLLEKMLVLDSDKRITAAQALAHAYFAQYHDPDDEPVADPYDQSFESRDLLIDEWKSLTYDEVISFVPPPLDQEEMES

Turning to `CCN1CCN(Cc2ccc(NC(=O)c3ccc(C)c(/C=C/c4cnc5[nH]ccc5c4OC)c3)cc2C(F)(F)F)CC1`, the inhibition was 52.4% in experiment [1], 61% in [3], 16.5% in experiment [4] and 1.5% in [5]. Moreover, inhibition in experiment [2] was half-maximal at 1200 nM (IC50). Also, in [6], the percent of control was 0.8%.

As for `CCN1CCN(Cc2ccc(NC(=O)c3ccc(C)c(Oc4ccnc5[nH]ccc45)c3)cc2C(F)(F)F)CC1`, the inhibition result in experiment [7], in experiment [9], in experiment [10], in [11] and in [13] was “inactive” each time. Also, the inhibition in [8] was 0%; in [12], -2.3%; in experiment [14] it was 11.4%; in experiment [15] it was 5.6%; in experiment [16] it was -0.4%.

With `CNc1cc(Oc2cc(C(=O)Nc3cc(N4CCN(C)CC4)cc(C(F)(F)F)c3)ccc2C)ncn1`, the inhibition in [17] was found to be 17.7%; in experiment [18], 77%; in [19], 12.8%.

The term inhibition denotes the change of the read-out against control, counted positive when it falls. The IC50 is the point on the concentration scale where inhibition reaches its midpoint. Low values mean higher potency, high ones lower potency.
